Test results as given in ChEMBL document CHEMBL2380293, “Design, synthesis, and biological evaluation of novel histone deacetylase 1 inhibitors through click chemistry” (Bioorg Med Chem Lett, 2013).
Calls of active or inactive are those of the source. No cut-off for these calls is given here.

Assays:
Histone deacetylase 1 = Histone deacetylase 1 (Homo sapiens, UniProt Q13547); experiment: Inhibition of human recombinant HDAC1 incubated for 10 mins prior to substrate addition measured after 60 mins by spectrophotometric analysis
Sequence of Histone deacetylase 1 (Q13547 whole entry): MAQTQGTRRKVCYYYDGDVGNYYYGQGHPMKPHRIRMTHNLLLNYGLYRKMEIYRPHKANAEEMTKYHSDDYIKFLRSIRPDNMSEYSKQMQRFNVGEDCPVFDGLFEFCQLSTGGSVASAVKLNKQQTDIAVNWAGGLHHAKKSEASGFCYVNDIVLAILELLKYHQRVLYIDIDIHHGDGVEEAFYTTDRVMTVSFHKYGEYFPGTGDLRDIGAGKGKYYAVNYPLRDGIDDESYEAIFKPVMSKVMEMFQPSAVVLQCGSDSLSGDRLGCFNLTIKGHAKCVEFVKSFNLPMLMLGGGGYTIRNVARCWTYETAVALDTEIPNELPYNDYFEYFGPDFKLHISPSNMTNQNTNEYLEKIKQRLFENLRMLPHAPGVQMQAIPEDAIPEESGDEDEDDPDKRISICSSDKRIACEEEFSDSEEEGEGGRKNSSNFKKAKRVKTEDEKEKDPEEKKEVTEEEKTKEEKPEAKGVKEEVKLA

[1] = molecular target: T1, Histone deacetylase 7 (Homo sapiens) (UniProt Q8WUI4); experiment: Inhibition of human recombinant HDAC7 at 10 uM incubated for 10 mins prior to substrate addition measured after 60 mins by spectrophotometric analysis
T1 sequence (whole entry): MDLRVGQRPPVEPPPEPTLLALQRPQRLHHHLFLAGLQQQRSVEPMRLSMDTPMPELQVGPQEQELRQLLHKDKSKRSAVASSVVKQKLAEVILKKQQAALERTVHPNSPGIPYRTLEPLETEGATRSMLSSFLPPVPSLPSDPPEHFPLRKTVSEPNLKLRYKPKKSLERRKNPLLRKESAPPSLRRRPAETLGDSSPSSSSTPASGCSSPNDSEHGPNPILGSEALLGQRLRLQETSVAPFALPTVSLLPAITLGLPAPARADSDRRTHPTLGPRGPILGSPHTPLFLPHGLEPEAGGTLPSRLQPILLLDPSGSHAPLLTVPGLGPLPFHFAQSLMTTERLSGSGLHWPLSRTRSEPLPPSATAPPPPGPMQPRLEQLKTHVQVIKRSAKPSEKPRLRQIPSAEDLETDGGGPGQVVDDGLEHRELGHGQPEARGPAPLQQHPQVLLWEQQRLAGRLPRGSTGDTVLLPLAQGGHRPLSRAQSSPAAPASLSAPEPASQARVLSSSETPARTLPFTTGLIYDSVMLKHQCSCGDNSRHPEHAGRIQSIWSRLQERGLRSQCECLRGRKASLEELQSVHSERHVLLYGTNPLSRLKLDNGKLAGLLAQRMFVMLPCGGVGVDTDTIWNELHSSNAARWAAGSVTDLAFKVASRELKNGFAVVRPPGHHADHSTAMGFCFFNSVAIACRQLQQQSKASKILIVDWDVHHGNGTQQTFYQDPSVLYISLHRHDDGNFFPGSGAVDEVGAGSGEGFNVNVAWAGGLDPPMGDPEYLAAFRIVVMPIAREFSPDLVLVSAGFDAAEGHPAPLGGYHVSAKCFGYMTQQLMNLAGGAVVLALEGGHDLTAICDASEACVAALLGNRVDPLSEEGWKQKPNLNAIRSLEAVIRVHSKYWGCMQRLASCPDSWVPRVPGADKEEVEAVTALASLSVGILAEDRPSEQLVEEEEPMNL
Procedure, shortened: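 Enzyme IC50 values are means of three experiments, with SAHA run as the positive control. Absence of activity was judged at 10 μM.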

A549 [2] = experiment: Growth inhibition of human A549 cells at 10 uM by MTT assay; assay type: functional, cell-based
Procedure, shortened: (§1)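 MTT cell growth read-out, with SAHA as the positive control. GI50 values are means of three experiments. 10 μM was the concentration tested for scoring absence of activity.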

DU-145 [3] = experiment: Growth inhibition of human DU145 cells at 10 uM by MTT assay; assay type: functional, cell-based; procedure, shortened: as §1
A-431 [4] = experiment: Growth inhibition of human A431 cells at 10 uM by MTT assay; assay type: functional, cell-based; procedure, shortened: as §1
HT-1080 [5] = experiment: Growth inhibition of human HT1080 cells by MTT assay; assay type: functional; procedure, shortened: as §1
HeLa = experiment: Growth inhibition of human HeLa cells at 10 uM by MTT assay; assay type: functional, cell-based; procedure, shortened: as §1
BGC-823 [6] = experiment: Growth inhibition of human BGC823 cells at 10 uM by MTT assay; assay type: functional, cell-based; procedure, shortened: as §1
HUVEC = experiment: Growth inhibition of HUVEC at 10 uM by MTT assay; assay type: functional, cell-based; details: Homo sapiens; procedure, shortened: as §1
DU-145 [7] = experiment: Growth inhibition of human DU145 cells by MTT assay; assay type: functional
HT-1080 [8] = experiment: Growth inhibition of human HT1080 cells at 10 uM by MTT assay; assay type: functional, cell-based; procedure, shortened: as §1
A-431 [9] = experiment: Growth inhibition of human A431 cells by MTT assay; assay type: functional
BGC-823 [10] = experiment: Growth inhibition of human BGC823 cells by MTT assay; assay type: functional
A549 [11] = experiment: Growth inhibition of human A549 cells by MTT assay; assay type: functional

SMILES	IC50 (Histone deacetylase 1) [µM]	inhibition [1]	growth inhibition (GI) (A549 [2])	GI50 (HT-1080 [5]; Homo sapiens, HT-1080) [µM]	growth inhibition (GI) (HeLa)	growth inhibition (GI) (BGC-823 [6])	growth inhibition (GI) (HUVEC)	further results
O=C(CCCCc1cn(Cc2ccccc2)nn1)NO	1.68	inactive						
COc1ccc(Cn2cc(CCCCC(=O)NO)nn2)cc1	1.85	inactive						
Cc1cc(C)cc(Cn2cc(CCCCC(=O)NO)nn2)c1	0.269	inactive	inactive	8.65	inactive	inactive	inactive	growth inhibition (GI) (DU-145 [3]): inactive; growth inhibition (GI) (A-431 [4]): inactive
O=C(CCCCc1cn(Cc2ccccn2)nn1)NO	2.57	inactive						
O=C(CCCCc1cn(Cc2ccc(C(F)(F)F)cc2)nn1)NO	0.44	inactive						
O=C(CCCCCCC(=O)Nc1ccccc1)NO [VORINOSTAT]								GI50 (HT-1080 [5]): 4.87 µM
O=C(CCCCc1cn(Cc2ccc3ccccc3n2)nn1)NO	0.246	inactive	inactive	10.2	inactive	inactive	inactive	growth inhibition (GI) (A-431 [4]): inactive; GI50 (DU-145 [7]): 4.06 µM
O=C(CCCCc1cn(Cc2ccc(F)cc2F)nn1)NO	1.22	inactive						
O=C(CCCCc1cn(Cc2ccc(F)c(Cl)c2)nn1)NO	0.649	inactive	inactive	10.2	inactive	inactive	inactive	growth inhibition (GI) (DU-145 [3]): inactive
O=C(CCCCc1cn(Cc2ccc(F)cc2)nn1)NO	0.645	inactive						
N#Cc1ccc(Cn2cc(CCCCC(=O)NO)nn2)cc1	0.701	inactive						
COc1cc(Br)c(Cn2cc(CCCCC(=O)NO)nn2)cc1OC	0.862	inactive	inactive		inactive	inactive	inactive	growth inhibition (GI) (DU-145 [3]): inactive; growth inhibition (GI) (HT-1080 [8]): inactive; GI50 (A-431 [9]): 17.3 µM
CC(C)(C)c1ccc(Cn2cc(CCCCC(=O)NO)nn2)cc1	0.601	inactive	inactive	7.37	inactive	inactive	inactive	growth inhibition (GI) (A-431 [4]): inactive; GI50 (DU-145 [7]): 7.2 µM
Cc1ccc(Cn2cc(CCCCC(=O)NO)nn2)cc1	0.44	inactive						
O=C(CCCCc1cn(Cc2ccc3ccccc3c2)nn1)NO	0.107	inactive	inactive	4.61	inactive		inactive	GI50 (BGC-823 [10]): 6.64 µM; GI50 (DU-145 [7]): 7.23 µM; GI50 (A-431 [9]): 5.68 µM
O=C(CCCCc1cn(Cc2ccccc2F)nn1)NO	1.36	inactive						
Cc1ccccc1Cn1cc(CCCCC(=O)NO)nn1	1.05	inactive						
O=C(CCCCc1cn(Cc2cccc(Br)c2)nn1)NO	0.396	inactive	inactive	6.65	inactive	inactive	inactive	growth inhibition (GI) (DU-145 [3]): inactive; growth inhibition (GI) (A-431 [4]): inactive
O=C(CCCCc1cn(Cc2ccc(Br)cc2)nn1)NO	1.6	inactive	inactive		inactive	inactive		GI50 (DU-145 [7]): 7.91 µM; growth inhibition (GI) (HT-1080 [8]): inactive; GI50 (A-431 [9]): 15.4 µM
COc1cc(Cn2cc(CCCCC(=O)NO)nn2)cc(OC)c1	0.252	inactive	inactive	8.04	inactive	inactive	inactive	GI50 (DU-145 [7]): 7.89 µM; GI50 (A-431 [9]): 6.8 µM
COc1ccc(Br)c(Cn2cc(CCCCC(=O)NO)nn2)c1	0.159	inactive	inactive	9.94	inactive	inactive	inactive	growth inhibition (GI) (A-431 [4]): inactive; GI50 (DU-145 [7]): 5.62 µM
O=C(CCCCc1cn(Cc2ccc3c(c2)OCO3)nn1)NO	1.9	inactive						
O=C(CCCCc1cn(Cc2ccccc2Br)nn1)NO	3.58	inactive	inactive		inactive	inactive		growth inhibition (GI) (DU-145 [3]): inactive; growth inhibition (GI) (A-431 [4]): inactive; growth inhibition (GI) (HT-1080 [8]): inactive
O=C(CCCCc1cn(Cc2ccccc2Cn2cc(CCCCC(=O)NO)nn2)nn1)NO	0.807	inactive						
O=C(CCCCc1cn(Cc2ccc(Oc3ccccc3)cc2)nn1)NO	0.122	inactive	inactive	7.69	inactive			GI50 (BGC-823 [10]): 7.77 µM; GI50 (DU-145 [7]): 4.49 µM; GI50 (A-431 [9]): 9.03 µM
O=C(CCCCn1cc(-c2ccccc2)nn1)NO	5.13				inactive	inactive	inactive	growth inhibition (GI) (DU-145 [3]): inactive; growth inhibition (GI) (A-431 [4]): inactive; GI50 (A549 [11]): 7.69 µM; growth inhibition (GI) (HT-1080 [8]): inactive
O=C(CCCCc1cn(Cc2ccc(Cl)cc2)nn1)NO	2.21	inactive						
